Measurements reported in ChEMBL document CHEMBL4732120, “Discovery of novel PARP/PI3K dual inhibitors with high efficiency against BRCA-proficient triple negative breast cancer” (Eur J Med Chem, 2021).

Legend:
[1] = molecular target: Voltage-gated inwardly rectifying potassium channel KCNH2 (Homo sapiens, UniProt Q12809); test: Inhibition of human ERG
[2] = Elimination rate constant in human liver microsomes measured after 1 hr; format: ADME, Microsome
Method in brief: (§1)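 Compound incubated 1 h with mouse, rat, dog, monkey or human liver microsomes. Derived values were the elimination rate constant k, the elimination half-life T1/2 and the intrinsic clearance CLint.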

[3] = Toxicity in Sprague-Dawley rat assessed as death at 1000 mg/kg, po administered as single dose; format: organism-based; settings: in vivo
Method in brief: (§2)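 Sprague-Dawley rats, n = 6 (3 male, 3 female), given a single oral dose of 1000 mg/kg. Deaths and body-weight change were recorded to estimate the maximum tolerated dose.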

[4] = Apparent permeability across basolateral to apical side in human Caco2 cells at 5 uM measured after 120 mins; format: ADME, cell-based; settings: Caco-2
Method in brief: (§3)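 Bidirectional permeability run, apical-to-basolateral and basolateral-to-apical. Test compound at 5 µM, incubated 120 min. Papp (10^-6 cm/s), recovery (%) and efflux ratio reported as the mean of two experiments.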

[5] = Elimination rate constant in mouse liver microsomes measured after 1 hr; format: ADME, Microsome; method in brief: as §1
[6] = Elimination half life in monkey liver microsomes measured after 1 hr; format: ADME, Macaca mulatta, Microsome; settings: rhesus monkey, read-out: beta t1/2; method in brief: as §1
[7] = Toxicity in Sprague-Dawley rat assessed as change in body weight at 1000 mg/kg, po administered as single dose measured during adaptation period (reference value: 258 +/- 13 g); format: organism-based; settings: in vivo
[8] = Toxicity in MDA-MB-468 cells xenografted BALB/c mouse assessed as change in body weight at 50 mg/kg, ip administered every two days for 34 days measured at 2 days interval during compound dosing; settings: in vivo, 816 h
[9] = Toxicity in Sprague-Dawley rat assessed as change in body weight at 1000 mg/kg, po administered as single dose measured on day 2 (reference value: 273 +/- 15 g); format: organism-based; settings: in vivo, 48 h, time 2 day
[10] = molecular target: Poly [ADP-ribose] polymerase 2 (Homo sapiens, UniProt Q9UGN5); test: Inhibition of PARP2 (unknown origin)
Poly [ADP-ribose] polymerase 2, sequence (Q9UGN5 whole entry): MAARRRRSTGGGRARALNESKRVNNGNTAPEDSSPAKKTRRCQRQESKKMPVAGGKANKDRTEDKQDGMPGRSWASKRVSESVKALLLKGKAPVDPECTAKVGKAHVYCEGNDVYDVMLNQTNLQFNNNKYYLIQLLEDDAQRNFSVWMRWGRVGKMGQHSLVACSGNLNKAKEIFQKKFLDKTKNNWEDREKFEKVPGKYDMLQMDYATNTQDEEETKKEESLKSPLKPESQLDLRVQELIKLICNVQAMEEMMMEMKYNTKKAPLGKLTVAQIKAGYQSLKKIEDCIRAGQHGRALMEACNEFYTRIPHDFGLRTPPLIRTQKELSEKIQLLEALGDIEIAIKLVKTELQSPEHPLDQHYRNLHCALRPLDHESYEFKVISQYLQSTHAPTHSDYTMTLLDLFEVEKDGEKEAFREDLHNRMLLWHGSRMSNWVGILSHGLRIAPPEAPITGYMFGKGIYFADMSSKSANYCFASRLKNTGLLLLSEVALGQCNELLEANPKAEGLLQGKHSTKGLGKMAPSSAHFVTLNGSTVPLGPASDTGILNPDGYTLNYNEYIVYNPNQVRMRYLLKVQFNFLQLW

[11] = Elimination half life in dog liver microsomes measured after 1 hr; format: ADME, Canis lupus familiaris, Microsome; settings: read-out: beta t1/2; method in brief: as §1
[12] = molecular target: Phosphatidylinositol 4,5-bisphosphate 3-kinase catalytic subunit alpha isoform (Homo sapiens, UniProt P42336); test: Inhibition of PI3Kalpha (unknown origin)
Phosphatidylinositol 4,5-bisphosphate 3-kinase catalytic subunit alpha isoform, sequence (P42336 whole entry, canonical isoform): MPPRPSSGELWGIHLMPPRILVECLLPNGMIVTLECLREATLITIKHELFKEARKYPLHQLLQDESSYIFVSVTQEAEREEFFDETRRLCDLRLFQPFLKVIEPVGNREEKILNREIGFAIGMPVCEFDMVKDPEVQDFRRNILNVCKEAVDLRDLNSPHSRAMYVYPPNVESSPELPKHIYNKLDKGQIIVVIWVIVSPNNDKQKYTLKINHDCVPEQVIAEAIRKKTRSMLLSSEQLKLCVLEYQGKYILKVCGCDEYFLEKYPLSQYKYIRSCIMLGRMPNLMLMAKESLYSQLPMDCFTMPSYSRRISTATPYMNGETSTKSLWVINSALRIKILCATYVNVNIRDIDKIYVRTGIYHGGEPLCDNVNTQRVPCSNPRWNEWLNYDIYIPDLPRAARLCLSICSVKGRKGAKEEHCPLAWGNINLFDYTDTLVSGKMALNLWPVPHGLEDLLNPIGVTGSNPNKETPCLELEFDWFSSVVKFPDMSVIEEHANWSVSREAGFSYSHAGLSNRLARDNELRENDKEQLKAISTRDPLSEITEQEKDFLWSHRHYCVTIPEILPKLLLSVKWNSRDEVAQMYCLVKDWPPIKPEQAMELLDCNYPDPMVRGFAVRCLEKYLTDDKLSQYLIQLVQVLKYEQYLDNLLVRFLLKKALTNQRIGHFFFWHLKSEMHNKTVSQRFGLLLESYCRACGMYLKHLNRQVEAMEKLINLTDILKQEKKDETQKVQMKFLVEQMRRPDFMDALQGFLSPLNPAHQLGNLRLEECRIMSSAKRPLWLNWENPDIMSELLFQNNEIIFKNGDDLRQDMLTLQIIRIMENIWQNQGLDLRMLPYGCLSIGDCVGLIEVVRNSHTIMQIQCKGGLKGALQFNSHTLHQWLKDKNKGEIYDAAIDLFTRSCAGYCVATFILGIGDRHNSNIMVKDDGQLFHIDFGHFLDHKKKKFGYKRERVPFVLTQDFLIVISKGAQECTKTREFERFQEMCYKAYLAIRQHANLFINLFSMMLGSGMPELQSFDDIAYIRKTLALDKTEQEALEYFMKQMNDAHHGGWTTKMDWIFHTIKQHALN
Method in brief: (§4)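 PARP-1 and PI3Kα enzyme inhibition. IC50 taken from dose-response curves and given as mean ± SD of three independent experiments.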

[13] = Toxicity in Sprague-Dawley rat administered as single oral dose; settings: in vivo; method in brief: as §2
[14] = test system: MDA-MB-468; test: Antitumor activity against human MDA-MB-468 cells xenografted in BALB/c mouse assessed as tumor growth inhibition at 50 mg/kg, ip administered every two days for 34 days relative to control; settings: MDA-MB-468, ip, 816 h, read-out: TGI
[15] = Intrinsic clearance in dog liver microsomes measured after 1 hr; format: ADME, Canis lupus familiaris, Microsome; settings: read-out: CLH; method in brief: as §1
[16] = Apparent permeability across apical to basolateral side in human Caco2 cells at 5 uM measured after 120 mins; format: ADME, cell-based; settings: Caco-2; method in brief: as §3
[17] = test system: MDA-MB-468; test: Induction of apoptosis in human MDA-MB-468 cells assessed as late apoptotic cells at 1 uM measured after 72 hrs by Annexin V-FITC/propidium iodide staining based flow cytometry (reference value: 0.78%); format: functional
[18] = molecular target: Phosphatidylinositol 4,5-bisphosphate 3-kinase catalytic subunit gamma isoform (Homo sapiens, UniProt P48736); test: Inhibition of PI3Kgamma (unknown origin)
Phosphatidylinositol 4,5-bisphosphate 3-kinase catalytic subunit gamma isoform, sequence (P48736 whole entry, canonical isoform): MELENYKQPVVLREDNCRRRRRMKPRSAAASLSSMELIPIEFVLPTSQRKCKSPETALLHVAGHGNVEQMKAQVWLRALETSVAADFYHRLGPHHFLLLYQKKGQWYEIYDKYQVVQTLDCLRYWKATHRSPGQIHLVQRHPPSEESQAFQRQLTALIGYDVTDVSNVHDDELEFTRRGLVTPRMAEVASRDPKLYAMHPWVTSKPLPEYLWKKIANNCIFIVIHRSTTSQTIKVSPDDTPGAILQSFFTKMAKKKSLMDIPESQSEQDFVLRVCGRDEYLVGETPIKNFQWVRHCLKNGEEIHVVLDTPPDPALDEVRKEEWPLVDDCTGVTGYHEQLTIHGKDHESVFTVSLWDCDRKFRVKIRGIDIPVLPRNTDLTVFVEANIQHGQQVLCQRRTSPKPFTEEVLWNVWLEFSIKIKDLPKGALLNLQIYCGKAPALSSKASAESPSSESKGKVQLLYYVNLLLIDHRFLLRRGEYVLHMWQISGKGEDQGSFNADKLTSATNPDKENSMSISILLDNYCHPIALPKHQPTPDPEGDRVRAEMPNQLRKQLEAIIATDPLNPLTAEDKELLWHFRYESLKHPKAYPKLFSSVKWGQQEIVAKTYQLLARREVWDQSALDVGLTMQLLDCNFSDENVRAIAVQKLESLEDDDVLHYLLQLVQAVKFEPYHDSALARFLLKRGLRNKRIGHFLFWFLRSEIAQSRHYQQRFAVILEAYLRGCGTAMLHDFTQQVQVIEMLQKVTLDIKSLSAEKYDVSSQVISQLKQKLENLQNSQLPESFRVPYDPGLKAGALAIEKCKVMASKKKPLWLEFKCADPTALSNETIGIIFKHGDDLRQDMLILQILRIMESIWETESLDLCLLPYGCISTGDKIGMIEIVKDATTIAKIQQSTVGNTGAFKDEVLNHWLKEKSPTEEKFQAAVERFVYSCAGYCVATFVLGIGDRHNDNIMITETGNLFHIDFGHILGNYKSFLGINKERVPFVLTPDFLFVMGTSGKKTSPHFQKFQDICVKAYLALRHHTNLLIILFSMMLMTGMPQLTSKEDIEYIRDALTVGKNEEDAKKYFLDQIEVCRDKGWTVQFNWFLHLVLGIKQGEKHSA

[19] = test system: MDA-MB-468; test: Induction of apoptosis in human MDA-MB-468 cells assessed as necrotic cells at 1 uM measured after 72 hrs by Annexin V-FITC/propidium iodide staining based flow cytometry (reference value: 0.13%); format: functional
[20] = Elimination rate constant in dog liver microsomes measured after 1 hr; format: ADME, Canis lupus familiaris, Microsome; method in brief: as §1
[21] = test system: MDA-MB-468; test: Induction of apoptosis in human MDA-MB-468 cells assessed as early apoptotic cells at 1 uM measured after 72 hrs by Annexin V-FITC/propidium iodide staining based flow cytometry (reference value: 3.88%); format: functional
[22] = Elimination rate constant in monkey liver microsomes measured after 1 hr; format: ADME, Macaca mulatta, Microsome; settings: rhesus monkey; method in brief: as §1
[23] = Intrinsic clearance in mouse liver microsomes measured after 1 hr; format: ADME, Microsome; settings: read-out: CLH; method in brief: as §1
[24] = Toxicity in […] cells xenografted BALB/c mouse assessed as mortality at 50 mg/kg, ip administered every two days for 34 days; format: organism-based; settings: in vivo, 816 h, time 34 day
[25] = Toxicity in Sprague-Dawley rat assessed as change in body weight at 1000 mg/kg, po administered as single dose measured on day 4 (reference value: 280 +/- 12 g); format: organism-based; settings: in vivo, 96 h, time 4 day
[26] = molecular target: Poly [ADP-ribose] polymerase 1 (Homo sapiens, UniProt P09874); test: Inhibition of PARP1 (unknown origin); method in brief: as §4
Poly [ADP-ribose] polymerase 1, sequence (P09874 whole entry): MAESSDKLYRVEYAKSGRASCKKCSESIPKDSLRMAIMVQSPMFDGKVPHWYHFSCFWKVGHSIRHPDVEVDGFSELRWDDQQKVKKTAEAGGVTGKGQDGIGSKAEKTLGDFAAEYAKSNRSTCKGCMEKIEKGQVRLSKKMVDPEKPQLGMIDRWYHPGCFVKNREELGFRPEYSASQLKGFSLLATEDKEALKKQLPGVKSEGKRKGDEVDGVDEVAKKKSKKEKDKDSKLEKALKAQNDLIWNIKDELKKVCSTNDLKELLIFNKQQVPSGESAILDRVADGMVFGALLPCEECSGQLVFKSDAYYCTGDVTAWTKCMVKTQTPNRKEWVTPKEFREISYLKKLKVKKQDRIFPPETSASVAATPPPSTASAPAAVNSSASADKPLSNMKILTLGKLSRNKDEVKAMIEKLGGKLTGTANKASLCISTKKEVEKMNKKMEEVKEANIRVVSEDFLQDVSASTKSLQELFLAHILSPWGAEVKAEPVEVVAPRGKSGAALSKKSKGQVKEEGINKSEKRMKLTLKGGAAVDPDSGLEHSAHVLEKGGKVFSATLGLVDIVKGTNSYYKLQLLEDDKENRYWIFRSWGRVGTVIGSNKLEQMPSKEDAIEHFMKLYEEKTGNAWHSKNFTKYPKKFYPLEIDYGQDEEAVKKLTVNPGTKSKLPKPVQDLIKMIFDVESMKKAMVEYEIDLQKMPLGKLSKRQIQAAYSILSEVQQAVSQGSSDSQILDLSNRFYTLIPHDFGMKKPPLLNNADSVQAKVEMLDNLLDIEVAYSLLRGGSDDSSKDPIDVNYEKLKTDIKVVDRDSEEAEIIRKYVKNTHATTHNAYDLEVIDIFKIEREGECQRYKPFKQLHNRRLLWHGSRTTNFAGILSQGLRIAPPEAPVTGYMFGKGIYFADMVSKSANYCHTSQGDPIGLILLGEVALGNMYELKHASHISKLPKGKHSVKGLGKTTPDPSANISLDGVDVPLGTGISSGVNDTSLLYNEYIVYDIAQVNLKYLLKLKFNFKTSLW

[27] = Elimination rate constant in rat liver microsomes measured after 1 hr; format: ADME, Microsome; method in brief: as §1

Voltage-gated inwardly rectifying potassium channel KCNH2, sequence (Q12809 whole entry): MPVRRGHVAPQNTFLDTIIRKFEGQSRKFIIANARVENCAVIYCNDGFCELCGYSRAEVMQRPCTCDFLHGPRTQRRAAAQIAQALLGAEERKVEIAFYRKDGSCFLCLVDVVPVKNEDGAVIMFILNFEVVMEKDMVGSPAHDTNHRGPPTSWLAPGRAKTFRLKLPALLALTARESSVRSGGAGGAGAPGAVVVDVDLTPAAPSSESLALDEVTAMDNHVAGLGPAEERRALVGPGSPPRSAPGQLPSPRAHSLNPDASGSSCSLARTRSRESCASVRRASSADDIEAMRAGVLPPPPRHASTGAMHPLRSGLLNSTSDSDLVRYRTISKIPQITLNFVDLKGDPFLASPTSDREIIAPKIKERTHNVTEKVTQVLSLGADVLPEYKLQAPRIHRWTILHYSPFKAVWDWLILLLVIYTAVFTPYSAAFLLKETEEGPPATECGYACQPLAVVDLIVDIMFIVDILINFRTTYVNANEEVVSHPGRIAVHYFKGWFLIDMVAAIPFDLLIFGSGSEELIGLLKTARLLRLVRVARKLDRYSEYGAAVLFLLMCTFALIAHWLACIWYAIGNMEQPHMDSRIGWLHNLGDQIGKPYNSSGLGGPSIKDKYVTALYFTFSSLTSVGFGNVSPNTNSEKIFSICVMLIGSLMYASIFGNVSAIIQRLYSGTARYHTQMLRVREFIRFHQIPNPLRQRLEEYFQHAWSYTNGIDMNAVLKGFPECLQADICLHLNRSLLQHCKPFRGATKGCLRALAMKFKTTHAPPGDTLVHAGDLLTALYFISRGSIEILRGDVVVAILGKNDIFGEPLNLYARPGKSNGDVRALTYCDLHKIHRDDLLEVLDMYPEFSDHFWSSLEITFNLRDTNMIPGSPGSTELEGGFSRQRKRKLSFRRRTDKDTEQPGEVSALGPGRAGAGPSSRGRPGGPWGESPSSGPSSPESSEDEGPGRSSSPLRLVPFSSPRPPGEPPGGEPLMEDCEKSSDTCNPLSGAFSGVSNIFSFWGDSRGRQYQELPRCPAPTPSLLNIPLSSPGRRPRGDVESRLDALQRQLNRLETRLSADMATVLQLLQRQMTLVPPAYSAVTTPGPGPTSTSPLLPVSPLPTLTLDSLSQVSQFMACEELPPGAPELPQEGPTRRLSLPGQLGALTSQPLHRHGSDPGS

**Q.** Which results are given for `NC(=O)c1cccc2cc(C(=O)N3CCN(c4nc(-c5cnc(NC(=O)CN6CCOCC6)cc5C(F)(F)F)nc(N5CCOCC5)n4)CC3)oc12`?
**A.** IC50 [1]: 29.4 µM; k el at 1 h [2]: 0.000122 s⁻¹; Activity [3]: Non-Toxic; Papp B→A at 2 h, 5 µM [4]: 22.1 ×10⁻⁶ cm/s; k el at 1 h [5]: 0.000663 s⁻¹; half-life [6]: 59.1 min; Activity [7]: 256 g; Activity [8]: Non-Toxic; Activity [9]: 267 g; IC50 [10]: 0.0062 µM; half-life [11]: 47.3 min; IC50 [12]: 0.064 µM; MTD [13]: > 1000 mg/kg; inhibition in vivo at 50 mg/kg [14]: 54.6%; microsomal CLint [15]: 29.3 µL/min/mg; Papp A→B at 2 h, 5 µM [16]: 8.42 ×10⁻⁶ cm/s; Activity [17]: 13.5%; IC50 [18]: 1.1 µM; Activity [19]: 3.47%; k el at 1 h [20]: 0.000245 s⁻¹; Activity [21]: 15.8%; k el at 1 h [22]: 0.000255 s⁻¹; microsomal CLint [23]: 79.7 µL/min/mg; Activity [24]: Non-Toxic; Activity [25]: 272 g; IC50 [26]: 0.0138 µM; k el at 1 h [27]: 0.000275 s⁻¹
